Structures are written as SMILES.

The term IC50 denotes the concentration needed to halve the response being measured. Read a high IC50 as weaker potency. The term inhibition denotes the change of the read-out against control, counted positive when it falls.

Data set [1] is described as follows: Selectivity index, ratio of IC50 for human recombinant microsomal MAO-A expressed in baculovirus infected BTI-TN-5B1-4 cells to IC50 for human recombinant microsomal MAO-B expressed in baculovirus infected BTI-TN-5B1-4 cells.
Data set [2] addresses T1, Amine oxidase [flavin-containing] B (Homo sapiens, UniProt P27338).
T1 sequence (P27338 whole entry): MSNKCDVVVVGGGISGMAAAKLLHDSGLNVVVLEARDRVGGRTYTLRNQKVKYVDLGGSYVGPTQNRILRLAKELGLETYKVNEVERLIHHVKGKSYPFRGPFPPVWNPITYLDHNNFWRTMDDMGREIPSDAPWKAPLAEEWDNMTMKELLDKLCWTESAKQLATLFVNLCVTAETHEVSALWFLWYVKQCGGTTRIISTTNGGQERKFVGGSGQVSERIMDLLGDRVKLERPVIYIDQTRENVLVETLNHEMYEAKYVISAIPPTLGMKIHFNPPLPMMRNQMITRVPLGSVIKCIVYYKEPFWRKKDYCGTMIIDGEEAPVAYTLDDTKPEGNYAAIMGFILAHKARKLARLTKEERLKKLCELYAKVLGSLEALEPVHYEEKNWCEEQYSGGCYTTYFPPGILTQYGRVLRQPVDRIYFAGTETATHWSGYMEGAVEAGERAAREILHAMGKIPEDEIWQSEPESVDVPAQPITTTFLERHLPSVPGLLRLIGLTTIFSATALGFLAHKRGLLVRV
The experiment in a line: biochemical. The class given is cell-based, BTI-TN-5B1-4.

Data set [3] has as its target T2, Amine oxidase [flavin-containing] A (Homo sapiens, UniProt P21397).
T2 sequence (P21397 whole entry): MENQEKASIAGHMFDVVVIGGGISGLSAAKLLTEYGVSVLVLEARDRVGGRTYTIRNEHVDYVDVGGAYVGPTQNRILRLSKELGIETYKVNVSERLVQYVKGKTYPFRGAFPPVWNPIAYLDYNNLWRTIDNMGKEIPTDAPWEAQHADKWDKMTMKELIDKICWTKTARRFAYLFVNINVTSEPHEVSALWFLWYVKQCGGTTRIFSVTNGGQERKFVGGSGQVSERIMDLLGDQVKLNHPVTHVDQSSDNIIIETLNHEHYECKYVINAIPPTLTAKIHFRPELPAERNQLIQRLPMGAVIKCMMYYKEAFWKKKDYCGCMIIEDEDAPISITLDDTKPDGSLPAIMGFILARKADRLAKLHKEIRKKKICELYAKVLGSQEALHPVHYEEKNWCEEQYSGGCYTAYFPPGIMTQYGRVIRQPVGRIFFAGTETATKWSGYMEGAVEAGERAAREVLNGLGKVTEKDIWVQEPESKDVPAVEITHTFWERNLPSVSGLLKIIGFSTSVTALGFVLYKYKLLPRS
As to the kind of experiment: Inhibition of human recombinant microsomal MAO-A expressed in baculovirus infected BTI-TN-5B1-4 cells using p-tyramine as substrate assessed as reduction in H2O2 production at 100 uM preincubated for 15 mins followed by substrate addition measured for 15 mins Amplex red dye based fluorimetric method relative to control. Conditions: for inhibition (INH): human, bti-tn-5b1-4, 0.25 h, 100 µM; for inhibition at 100 µM: BTI-TN-5B1-4, human, 0.25 h; call rule not given here. In outline: (§1)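 Microsomal hMAO-A or hMAO-B from baculovirus-infected BTI-TN-5B1-4 insect cells. Activity read as H2O2 formed from p-tyramine, detected by Amplex Red resorufin fluorescence. Test compounds were checked for direct reaction with Amplex Red. Highest concentration tested was 100 μM for some compounds and 1 mM for others. Mean ± S.E.M. from five experiments.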

The target of data set [4] is T1, Amine oxidase [flavin-containing] B. As to the kind of experiment: Reversible inhibition of human recombinant microsomal MAO-B expressed in baculovirus infected BTI-TN-5B1-4 cells at 10 times IC50 using p-tyramine as substrate assessed as reduction in H2O2 production preincubated for 30 mins followed by substrate addition for 15 mins followed by compound dilution by Amplex red dye based fluorimetric method. Conditions: bti-tn-5b1-4, 0.25 h. The procedure, abridged: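 Dilution method. […] The mixture was then diluted 100-fold into buffer containing Amplex Red, horseradish peroxidase and p-tyramine, and the reaction was monitored for 15 min. Slope was compared with a control preincubated and diluted without inhibitor.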

Data set [5] has the same target. As to the kind of experiment: Inhibition of human recombinant microsomal MAO-B expressed in baculovirus infected BTI-TN-5B1-4 cells using p-tyramine as substrate assessed as reduction in H2O2 production at 1 mM preincubated for 15 mins followed by substrate addition measured for 15 mins Amplex red dye based fluorimetric method. Conditions: bti-tn-5b1-4, 0.25 h, 1000 µM. The procedure, abridged:
as §1

For the compound `Nc1ncc(/C=C2\COc3ccccc3C2=O)cn1`, the Ratio IC50 in data set [1] is above 5.5. Half-maximal inhibition in data set [2] (IC50) was put at 18.3 µM. Also, in data set [3], the “inhibition (INH)” value is “Not Active”.
For the compound `O=C1/C(=C/c2ccco2)COc2ccccc21`, the Ratio IC50 in data set [1] worked out at 27. The same compound registered an IC50 in data set [2] of 3.77 µM. In addition, in data set [3], the inhibition at 100 µM was 40%.
Taken in the same sequence, the figures for `O=C1/C(=C/c2ccsc2)COc2ccccc21` were 58, 1.73 µM and 40%.
Taken in the same sequence, the figures for `CN(C)c1ccc(/C=C2\COc3cc(Cl)cc(Cl)c3C2=O)cn1` were 9.5, 10.5 µM and 40%.
In the case of `CN(C)c1ncc(/C=C2\COc3cc(Cl)cc(Cl)c3C2=O)cn1`, the results for the “inhibition (INH)” value in data set [4] and in data set [3] were “Active” and “Not Active”, respectively. Moreover, the Ratio IC50 in data set [1] is above 9450. This compound registered an IC50 in data set [2] of 0.0106 µM.
Turning to `O=C1/C(=C/c2ccccn2)COc2ccccc21`, in data set [1], the Ratio IC50 was above 34. This compound displayed an IC50 in data set [2] of 2.94 µM. In data set [3], the “inhibition (INH)” value is listed as “Not Active”.
In the case of `O=C1/C(=C/c2ccc[nH]2)COc2ccccc21`, in data set [1], the Ratio IC50 is 7.3. This compound also displayed an IC50 in data set [2] of 13.8 µM. In addition, the inhibition at 100 µM in data set [3] was found to be 40%.
With `CN(C)c1ccc(/C=C2\COc3ccccc3C2=O)cn1`, the Ratio IC50 in data set [1] was above 469. This compound yielded an IC50 in data set [2] of 0.213 µM. In addition, the “inhibition (INH)” value in data set [3] was “Not Active”.
Consider `O=C1/C(=C/c2ccncc2)COc2ccccc21`, for which the Ratio IC50 in data set [1] is above 8. In data set [2], the IC50 was found to be 12.4 µM. Also, the “inhibition (INH)” value in data set [3] is given as “Not Active”.
`CN(C)c1ncc(/C=C2\COc3ccccc3C2=O)cn1`: the Ratio IC50 in data set [1] was above 415. This compound also had an IC50 in data set [2] of 0.241 µM. Besides, the “inhibition (INH)” value in data set [3] is “Not Active”.
As to `O=C1/C(=C/c2c[nH]cn2)COc2cc(Cl)cc(Cl)c21`, the Ratio IC50 in data set [1] stood at 9.8. The IC50 in data set [2] came to 10.2 µM. In addition, in data set [3], the inhibition at 100 µM is 40%.
Consider `O=C1/C(=C/c2c[nH]c3ccccc23)COc2ccccc21`, for which, in data set [1], the Ratio IC50 was found to be 551. Besides, in data set [2], inhibition was half-maximal at 0.181 µM (IC50). Also, the inhibition at 100 µM in data set [3] stood at 40%.
For the compound `O=C1/C(=C/c2cccnc2)COc2ccccc21`, the Ratio IC50 in data set [1] is above 12. This compound showed an IC50 in data set [2] of 8.23 µM. Further, the “inhibition (INH)” value in data set [3] is given as “Not Active”.
On to `O=C(NCCN1CCOCC1)c1ccc(Cl)cc1` [MOCLOBEMIDE], for which the “inhibition (INH)” value in data set [5] was “Not Active”.
In the case of `COc1ccc2c(c1)OC/C(=C\c1cnc(N(C)C)nc1)C2=O`, the Ratio IC50 in data set [1] was above 9.6. Further, the IC50 in data set [2] worked out at 10.4 µM. The “inhibition (INH)” value in data set [3] is reported as “Not Active”.
Consider `O=C1/C(=C/c2cccs2)COc2ccccc21`, for which, in data set [1], the Ratio IC50 worked out at 88. In data set [2], this compound showed an IC50 of 1.13 µM. Besides, the inhibition at 100 µM in data set [3] is 40%.
As to `COc1ccc2c(c1)OC/C(=C\c1c[nH]cn1)C2=O`, in data set [1], the Ratio IC50 was 9.4. In data set [2], this compound had an IC50 of 10.6 µM. In data set [3], the inhibition at 100 µM is 40%.
As for `Nc1ccc(/C=C2\COc3ccccc3C2=O)cn1`, the Ratio IC50 in data set [1] is above 42. Further, half-maximal inhibition in data set [2] (IC50) required 2.39 µM. In addition, the “inhibition (INH)” value in data set [3] is “Not Active”.
In the case of `O=C1/C(=C/c2c[nH]cn2)COc2ccccc21`, in data set [1], the Ratio IC50 came to 5. Moreover, the 50% inhibitory concentration (IC50) in data set [2] came out at 20.2 µM. In addition, the inhibition at 100 µM in data set [3] came out at 40%.
`O=C1Nc2ccccc2C1=O` [ISATIN]: the “inhibition (INH)” value in data set [3] was “Not Active”.

These data come from ChEMBL document CHEMBL3804800, “(E)-3-Heteroarylidenechroman-4-ones as potent and selective monoamine oxidase-B inhibitors” (Eur J Med Chem, 2016).
